{"source": "ChEMBL document CHEMBL6083194", "about": "“Discovery and evaluation of 3-(2-isocyanobenzyl)-1H-indole derivatives as potential quorum sensing inhibitors for the control of Pseudomonas aeruginosa infections in vitro” (RSC Med Chem, 2024)", "key": {"[1]": {"test_system": "Pseudomonas aeruginosa", "assay": "Inhibition of biofilm formation in Pseudomonas aeruginosa PAO1 at 1/2 times MIC incubated for 24 hrs crystal violet staining based SEM assay", "type": "functional"}, "[2]": {"test_system": "Erythrocyte", "assay": "Cytotoxicity against mouse RBC at 100 to 1024 ug/ml", "type": "toxicity, cell-based", "conditions": "dose 100-1024 µg/ml"}, "[3]": {"test_system": "Pseudomonas aeruginosa", "assay": "Downregulation of sdhB gene expression in Pseudomonas aeruginosa PAO1 assessed as fold decrease at 25 ug/ml by RT-qPCR analysis", "type": "functional", "conditions": "dose 25 µg/ml"}, "[4]": {"assay": "Inhibition of quorum sensing system in Pseudomonas aeruginosa PAO1 assessed as reduction in C4-HSL level at 12.5 ug/ml incubated for 24 hrs by LC-MS/MS method", "conditions": "dose 12.5 µg/ml"}, "[5]": {"assay": "Inhibition of quorum sensing system in Pseudomonas aeruginosa PAO1 assessed as reduction in C4-HSL level at 25 ug/ml incubated for 24 hrs by LC-MS/MS method", "conditions": "dose 25.0 µg/ml"}, "[6]": {"test_system": "HEK-293T", "assay": "Cytotoxicity against human HEK293T cells by CCK8 assay", "type": "functional, cell-based", "summary_of_the_method": "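HEK293T cell viability by CCK-8; IC50 determined.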"}, "[7]": {"test_system": "Pseudomonas aeruginosa", "assay": "Anti-virulence effect in Pseudomonas aeruginosa PAO1 assessed as inhibition of pyocyanin production at 12.5 ug/ml", "type": "functional", "set-up": "scale not given: the % may be the effect or the level left", "conditions": "dose 12.5 µg/ml", "summary_of_the_method": "(§1)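 Overnight PAO1 culture in LB at 37 °C, diluted to OD600 0.05 and subcultured 5–7 h to mid-log phase, then re-diluted to OD600 0.05. Grown 18 h at 37 °C and 200 rpm with compound (6.25, 12.5, 25 μg mL−1) or DMSO. Supernatant extracted into chloroform, back-extracted into 0.2 M HCl, read at 520 nm.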"}, "[8]": {"test_system": "Pseudomonas aeruginosa", "assay": "Downregulation of lasI gene expression in Pseudomonas aeruginosa PAO1 assessed as fold decrease at 25 ug/ml by RT-qPCR analysis", "type": "functional", "conditions": "dose 25 µg/ml"}, "[9]": {"test_system": "Pseudomonas aeruginosa", "assay": "Downregulation of rhlI gene expression in Pseudomonas aeruginosa PAO1 assessed as fold decrease at 25 ug/ml by RT-qPCR analysis", "type": "functional", "conditions": "dose 25 µg/ml"}, "[10]": {"test_system": "Pseudomonas aeruginosa", "assay": "Downregulation of PA5439 gene expression in Pseudomonas aeruginosa PAO1 assessed as fold decrease at 25 ug/ml by RT-qPCR analysis", "type": "functional", "conditions": "dose 25 µg/ml"}, "[11]": {"assay": "Inhibition of quorum sensing system in Pseudomonas aeruginosa PAO1 assessed as reduction in 3-oxo-C12-HSL level at 50 ug/ml incubated for 24 hrs by LC-MS/MS method", "conditions": "dose 50.0 µg/ml"}, "[12]": {"assay": "Cytotoxicity against MEF at 100 to 1024 ug/ml", "type": "toxicity, cell-based", "conditions": "mouse, dose 100-1024 µg/ml"}, "[13]": {"test_system": "Pseudomonas aeruginosa", "assay": "Downregulation of lasR gene expression in Pseudomonas aeruginosa PAO1 assessed as fold decrease at 25 ug/ml by RT-qPCR analysis", "type": "functional", "conditions": "dose 25 µg/ml"}, "[14]": {"assay": "Inhibition of quorum sensing system in Pseudomonas aeruginosa PAO1 assessed as reduction in 3-oxo-C12-HSL level at 6.25 to 25 ug/ml incubated for 24 hrs by LC-MS/MS method", "conditions": "dose 6.25-25 µg/ml"}, "[15]": {"test_system": "Pseudomonas aeruginosa", "assay": "Inhibition of biofilm formation in Pseudomonas aeruginosa PAO1 assessed as reduction in biofilm by measuring scattered appearance at 25 ug/ml incubated for 24 hrs by scanning electron microscopic assay", "type": "functional, organism-based", "conditions": "dose 25.0 µg/ml", "summary_of_the_method": "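PAO1 biofilms on coverslips treated with compound at 6.25, 12.5 or 25 μg mL−1 or DMSO. Coverslips PBS-washed, fixed in 2.5% glutaraldehyde, ethanol-dehydrated, freeze-dried, gold-coated and imaged by SEM.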"}, "[16]": {"assay": "Inhibition of quorum sensing system in Pseudomonas aeruginosa PAO1 assessed as reduction in 3-oxo-C12-HSL level at 12.5 ug/ml incubated for 24 hrs by LC-MS/MS method", "conditions": "dose 12.5 µg/ml"}, "[17]": {"test_system": "Pseudomonas aeruginosa", "assay": "Induction of biofilm eradication in Pseudomonas aeruginosa PAO1 at 12.5 ug/ml by crystal violet staining based assay", "type": "functional", "conditions": "dose 12.5 µg/ml", "summary_of_the_method": "(§2)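 PAO1 biofilms grown overnight at 37 °C in LB in 24-well plates, washed with PBS, then fresh LB with compound added and grown overnight again. Washed, methanol-fixed, crystal violet stained, ethanol solubilised, read at OD570. DMSO negative, resveratrol positive control.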"}, "[18]": {"test_system": "Pseudomonas aeruginosa", "assay": "Downregulation of sucD gene expression in Pseudomonas aeruginosa PAO1 assessed as fold decrease at 25 ug/ml by RT-qPCR analysis", "type": "functional", "conditions": "dose 25 µg/ml"}, "[19]": {"test_system": "Pseudomonas aeruginosa", "assay": "Inhibition of biofilm formation in Pseudomonas aeruginosa PAO1 at 12.5 ug/ml incubated for 24 hrs crystal violet staining based assay", "type": "functional", "summary_of_the_method": "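PAO1 grown statically for 24 h in LB ± compound in 24-well plates. Planktonic cells removed; attached cells stained with 0.05% crystal violet, rinsed, dissolved in 95% ethanol, read at OD570. DMSO negative, resveratrol positive control; SD from three independent experiments.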"}, "[20]": {"assay": "Inhibition of quorum sensing system in Pseudomonas aeruginosa PAO1", "summary_of_the_method": "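Plate screen. CV026 grown overnight in LB with 50 μg ml−1 kanamycin; 15 μl seeded into 15 ml LB agar (1.0% agarose) containing 20 μM C4-HSL. PAO1 plates run in parallel. Test colonies inoculated by toothpick, incubated overnight at 37 °C. Ring of colourless viable cells around the colony scored as inhibition.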"}, "[21]": {"test_system": "Pseudomonas aeruginosa", "assay": "Anti-virulence effect in Pseudomonas aeruginosa PAO1 assessed as inhibition of rhamnolipid production at 25 ug/ml", "type": "functional", "set-up": "scale not given: the % may be the effect or the level left", "conditions": "dose 25 µg/ml", "summary_of_the_method": "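PAO1 culture supernatant from growth with compound (6.25–25 μg mL−1) at 37 °C and 180 rpm, or with DMSO or RSV (25 μg mL−1) as controls. Orcinol assay: 100 μL sample plus 0.19% orcinol in 53% H2SO4, heated 30 min at 80 °C, cooled, read at 421 nm. At least three experiments in triplicate.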"}, "[22]": {"assay": "Inhibition of quorum sensing system in Pseudomonas aeruginosa PAO1 assessed as reduction in C4-HSL level at 6.25 to 25 ug/ml incubated for 24 hrs by LC-MS/MS method", "conditions": "dose 6.25-25 µg/ml"}, "[23]": {"test_system": "Pseudomonas aeruginosa", "assay": "Inhibition of pyocyanin production in Pseudomonas aeruginosa PAO1 at 1/2 time MIC incubated for 18 hrs", "type": "functional", "summary_of_the_method": "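Overnight PAO1 in LB diluted to OD600 = 0.05, subcultured 5–7 h to mid-log, rediluted to OD600 = 0.05. 5 mL with compound grown 18 h at 37 °C, 200 rpm. Supernatant extracted with 3 mL chloroform, back-extracted into 0.2 M HCl, absorbance at 520 nm.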"}, "[24]": {"test_system": "Pseudomonas aeruginosa", "assay": "Inhibition of biofilm formation in Pseudomonas aeruginosa PAO1 incubated for 24 hrs crystal violet staining based SEM assay", "type": "functional, organism-based"}, "[25]": {"test_system": "Pseudomonas aeruginosa", "assay": "Induction of biofilm eradication in Pseudomonas aeruginosa PAO1 at 6.25 ug/ml by crystal violet staining based assay", "type": "functional", "conditions": "dose 6.25 µg/ml", "summary_of_the_method": "as §2"}, "[26]": {"test_system": "Pseudomonas aeruginosa", "assay": "Anti-virulence effect in Pseudomonas aeruginosa PAO1 assessed as inhibition of pyocyanin production at 25 ug/ml", "type": "functional", "set-up": "scale not given: the % may be the effect or the level left", "conditions": "dose 25 µg/ml", "summary_of_the_method": "as §1"}, "[27]": {"test_system": "Pseudomonas aeruginosa", "assay": "Inhibition of rhamnolipid production in Pseudomonas aeruginosa PAO1 at 1/2 to 1/4 times MIC by orcinol method", "type": "functional, organism-based", "summary_of_the_method": "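Overnight PAO1 diluted 1:100 into LB with compound, 37 °C, 180 rpm; DMSO control. Supernatant (100 μL) mixed with 900 μL 0.19% orcinol in 53% H2SO4, heated 30 min at 80 °C, cooled, read at 421 nm.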"}, "[28]": {"test_system": "Pseudomonas aeruginosa", "assay": "Anti-virulence effect in Pseudomonas aeruginosa PAO1 assessed as inhibition of pyocyanin production", "type": "functional, organism-based", "summary_of_the_method": "as §1"}}, "note": "pIC50: −log10 of the molar value. Calls of active or inactive are those of the source. The rule behind the calls is not given here."}
{"smiles": "Cc1cccc(C#N)c1Cc1c[nH]c2ccccc12", "values": [{"measurement": "inhibition (INH)", "setting": "[1]", "result": 52, "unit": "%"}, {"measurement": "Activity", "setting": "[2]", "result": "Toxic"}, {"measurement": "fold change (FC)", "setting": "[3]", "result": 2.87}, {"measurement": "inhibition", "setting": "[4]", "result": 61, "unit": "%"}, {"measurement": "inhibition", "setting": "[5]", "result": 51, "unit": "%"}, {"measurement": "pIC50", "setting": "[6]", "result": 4.23}, {"measurement": "Activity", "setting": "[7]", "result": 57, "unit": "%"}, {"measurement": "fold change (FC)", "setting": "[8]", "result": 5}, {"measurement": "fold change (FC)", "setting": "[9]", "result": 7.3}, {"measurement": "fold change (FC)", "setting": "[10]", "result": 10.87}, {"measurement": "inhibition", "setting": "[11]", "result": 41, "unit": "%"}, {"measurement": "Activity", "setting": "[12]", "result": "Toxic"}, {"measurement": "fold change (FC)", "setting": "[13]", "result": 4.42}, {"measurement": "inhibition", "setting": "[14]", "result": "Active"}, {"measurement": "inhibition", "setting": "[15]", "result": "Active"}, {"measurement": "inhibition", "setting": "[16]", "result": 72, "unit": "%"}, {"measurement": "Activity", "setting": "[17]", "result": 50, "unit": "%"}, {"measurement": "fold change (FC)", "setting": "[18]", "result": 5.65}, {"measurement": "inhibition at 12.5 µg/mL", "setting": "[19]", "result": 53, "unit": "%"}, {"measurement": "inhibition", "setting": "[20]", "result": "Active; Strong Inhibition Observed"}, {"measurement": "Activity", "setting": "[21]", "result": 23, "unit": "%"}, {"measurement": "inhibition", "setting": "[22]", "result": "Active"}, {"measurement": "inhibition (INH)", "setting": "[23]", "result": 64, "unit": "%"}, {"measurement": "inhibition", "setting": "[24]", "result": "Dose-dependent-effect"}, {"measurement": "Activity", "setting": "[25]", "result": 43, "unit": "%"}, {"measurement": "Activity", "setting": "[26]", "result": 73, "unit": "%"}, {"measurement": "inhibition", "setting": "[27]", "result": "Active"}, {"measurement": "Activity", "setting": "[28]", "result": "Dose-dependent-effect"}]}
